Experimental findings from the RNAGym collection of RNA variant scans (doi:10.1126/science.aae0568) are described below.

Sequences and labels used below:
B1: tRNA (parent)
chain: GUUCCGUUGGCGUAAUGGUAACGCGUCUCCCUCCUAAGGAGAAGACUGCGGGUUCGAGUCCCGUACGGAACG

Variants at the floor of the assay were thinned out. A value given as a limit tells only on which side of the number the result lay.

The data set covers variants of B1. Description: yeast fitness relative to wild type (ratio to wild type); higher = fitter; tRNA-Arg(CCU), competitive growth, 37 C, YPD. An outline of the steps:
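Genotype frequency changes were the basis for Darwinian fitness relative to wild type. The frequencies came from 100-nucleotide paired-end sequencing of gene amplicons from the start population and each end population of pooled yeast strains with tRNA-Arg(CCU) gene variants at the native locus. Competition ran in YPD at 37°C for 24 hours in six replicates, genotypes needed ≥ 100 starting reads, and estimates < 0.5 were set to 0.5.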
For GUUCCGUUGGCGUAAUGGUAACGCGUCUCCCUCCUAAGGAGAAGACUGCGGGUUCGAGUCACGUACGGCACG [C61A A69C], the yeast fitness was 0.631.
Take GUUCCGUUGGCGUAAUGGUAACGCGUCUCGCUACUAAGGAGAAGACUGCGGGUUCCAGUCCCGUGCGGAACG [C30G C33A G56C A65G]: the yeast fitness is not above 0.5.
With GUUCCGUUGCCGUAAUGGUAACGCGUCUCCCUCCUAAGGAGAAGACUGCGAGUUCGAGUCCCAUACGGAACG [G10C G51A G63A] the figure was not above 0.5; with GUUCCAUUGGCGUAAUGGUAACGCGUCUCCCUCCUAAGGAGAAGACUGCGGGUGCGAAUCCCGUACGGAACG [G6A U54G G58A], not above 0.5; with GUUCCGCUGGCGUAGUGGUAACGCGUCUCCCUCCUAAGGAGAAGACUGCGGGUUCGAGUCCCGUACGGAACG [U7C A15G], 0.793.
With GUUCCGUUGGCGUAAUGCUAACGCGUCUCGCCCCUAAGGAGAAGACUGCGGGAUCGAGUCCCGUACGGAACG [G18C C30G U32C U53A] the figure was not above 0.5; with GUUCCGUUGGUGUAAUGGUAACGCGUCUCCGUCCUAUGGAGAAGACUGCGCGUUCGAAUCCCGUACGGAACG [C11U C31G A37U G51C G58A], not above 0.5.
Consider GUUCCGCUGGCGUAAUGGUAACGCGUCUCCCUCCUAAGGUGUAGACUGCGGGUACGAGUCCCGGACGGAACG [U7C A40U A42U U54A U64G], for which the yeast fitness is not above 0.5.
With GUUCCGUUGGCGUAAUGGUAACGCCUCUCCCUCCUAAGGGGAAGACUGCGGGUUCGAGUCCCGUCCGGAACG [G25C A40G A65C] the figure was 0.653; with GUUCCGUUGGCGUAAUGGUAACGCGUCUCCCUCCUAAGGAGAAGCCUGCGGGUUCGAGUCCCGUGCGGAACG [A45C A65G], 0.993; with GUUCCGUUGGCGUAAUGGUGACGCGUCUCCCUCCUAAGGAGAAGACUACGGGUUCGAGUCCCGUACGGAACG [A20G G48A], 0.933.
With GUUCCGUUGGUGUAAUGGUAACGCGUCUCCCUCCUAAGGAGAAAACUGCGGGGUCGAGUCCCGUACGGAACG [C11U G44A U53G] the figure was 0.529; with GUUCCGUAGGCGUAAUGGUAACGCGUCUCGCUCCUAAGGAGAAGAAUGCGGGUUCGAGUCCCAUACAGAACG [U8A C30G C46A G63A G67A], not above 0.5; with GUUCCGUUGGCGUAAUGGUAACGCGUCUCCCUCCUAACGAGAAGACUGCAGGUUCGAGUCCCGUACGGAGCG [G38C G50A A70G], 0.527.
As for GUUCCGUUGGCGAAAUGGUAACGUGUCUCACUCCUAAGGAGAAGACUGCGGGUUCGAGUUCCGUACGGAACG [U13A C24U C30A C60U], the yeast fitness is not above 0.5.
Take GUUCCAUUGGCGUAAUGGUAAUGCGUCUCCCUCCUAAGGAGAAGACUGAGGGUUCGAGUCCCGUACGGAACG [G6A C22U C49A]: the yeast fitness is not above 0.5.
With GUUCCGUUGGCGUAAUGGUAACGCGUCUCACUCCUAAGGUCAAGACUGCGGGUUCGAGUCGCCUACGGAACG [C30A A40U G41C C61G G63C] the figure was not above 0.5.
With GUUCCGUUGGCGUAAUGGUAACGCGUCUGCCUCCUAAGGAGAAGACUGUGGGCUCGCGUGCCGCACGUAACG [C29G C49U U53C A57C C60G U64C G68U] the figure was not above 0.5.
With GUUCCGUGGGCGUAACGGUAACGCGUCUCCCUCCUAAGGAGAAGACUGCGGGUUCGAGUCCCGUACGGAACG [U8G U16C] the figure was 0.6; with GUUCCGUUGGCGUAAUGGUGACGCGUCUCCCUCCUAAGGAGAAGACUGCGGGUUCGAGUCCCGUACGUAACG [A20G G68U], 0.866.
Regarding GUUUCGUUGGCGUAAUGGUAACGCGUCUACGUCCUAAGGAGCAGUCUGCGGGUUCGAGUCCCGUCCGGAACG [C4U C29A C31G A42C A45U A65C], the yeast fitness was not above 0.5.
With GUUCCGUUGGCGUAAUGGUAAGGCGUCUUCAUCCUAAGGAGAAGACUGCGGGUUCGAGUCCCGUACGGAACG [C22G C29U C31A] the figure was not above 0.5.
With GUUCCCUUGGCGUAAUGGUAACGCGUCUCUCUCCUAAGGAGAAGACUGCGGGUUCGAGUCCCGUACGGAACG [G6C C30U] the figure was 0.784; with GUUCCGUUGGCGUAAUGGUAACGCGUGUCCCCCCUAAGGAGAAGACUGCGGGUCCGAGUCCUGUACGGAACG [C27G U32C U54C C62U], not above 0.5.
With GUUCCGAUGGCGUAAUGGACACGCGUCUCCCUCCUAAGGGGAAGACUGCGGGUUCGAGUCCCGUACGGAACG [U7A U19A A20C A40G] the figure was not above 0.5; with GUUCCGUUGGCGUGAUGGUAACGCGUCUCACUCAUAAGGAGACGACUGCGGGUUCGAGUCCUAUACGGAACG [A14G C30A C34A A43C C62U G63A], not above 0.5.
Turning to GUUCCGUUGGCGUAAUGGUAACGCGUUUCCCUCCUAAGGAGAACACUGCGGGUUCGAGUCCCGUACGAAACG [C27U G44C G68A], the yeast fitness is 0.666.
Take GUUCCGUUGGCGUAAUGGUAACGAGUCUCCCUACUAAGGAGAAGACUGCGGGUUCGAGUCCCGUAAGGAACG [C24A C33A C66A]: the yeast fitness is 0.533.
With GUUCCGUUGGCGUAAAGGUAACGCGUCUCCCUCCUAAGGAGAAGACUGCGGGUUCGAAUCCCGUACGGAACG [U16A G58A] the figure was 0.859; with GUUCCGUUGGCGUAAUGGUCACGCGUCUCCCACCUAAGGAGAAGACUGCGGGUUCGAGUCCCGUACGGAACG [A20C U32A], 0.719.
Regarding GUUCCGUUCGCGUUAUGGUAACGGGUCUCCCUCCGAAGGAGAAGACUGCGGGUUCGAGUCGCGUACGCAACG [G9C A14U C24G U35G C61G G68C], the yeast fitness was not above 0.5.
With GUUCCGUUGGCGUCAUGGUAACGCGUCUCCUUCCUAAGGGGAAGACUGCGGGUUCGAGUCCCGUACGGAACG [A14C C31U A40G] the figure was not above 0.5.
With GUUCCGUUGGCGUAAUGGUAACGCGUCUCCCUCCUAAGGAGAGGACUGCGGGUUCGAGUCCCGUACGCAACG [A43G G68C] the figure was 0.712; with GUUCGGUUGGCGUAAUGGUAACGCGUCUCCCUCCUAAGGAGAAGACUGCGGAUUCGAGUCCCGUACGGAACG [C5G G52A], 0.806.
In the case of GUUCCGUUGGCGUAAUGGUAACGCGUCUCUCUCCAAGCGAGAAGACAGCGGGUUCGAGUCCCGUACGGAACG [C30U U35A A37G G38C U47A], the yeast fitness was not above 0.5.
With GUUCCGUUGGCGUUAUGGUAACGCGUCUCCCUCCUAAGGUGAAGACUGCGGGUUCGAGUCCCGUACAGAACG [A14U A40U G67A] the figure was 0.539.
With GUUCCGUUGGCGUAAAAGUAACGCGUCUCCCUACUAACGAGAGGACUGCGGGCUCGAGUCCCGUACGGAACG [U16A G17A C33A G38C A43G U53C] the figure was not above 0.5; with GUUCCGGUGGCGUAAUGGUAACGCGUCUAACUCCUAAGGAGAAGACUGCGGGUACGGGUCCCGAACGGAACG [U7G C29A C30A U54A A57G U64A], 0.561.
